# In article PMC4111403 (Journal of Medicinal Chemistry, 2014):
# Key:
# [1] = tested on: acetylated α-tubulin (AcTub) in QBI293 cells; assay: QBI293 cell AcTub; format: cell-based; settings: for activity in AcTub assay: 1 μM; for increase of cellular AcTub (words, Figure 2): compared with 1
# Procedure, shortened: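 QBI293 cells are an HEK293 derivative. Tubulin acetylation, which occurs on polymerized tubulin, serves as the cellular read-out of MT stabilization. Test compounds were run at 0.1 or 1 μM. AcTub was expressed relative to vehicle-treated cells and to a 0.1 μM reference MT-stabilizer positive control. Significance was assessed by two-tailed t-test.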
# [2] = tested on: acetylated α-tubulin (AcTub) in QBI293 cells; settings: 50–500 nM concentrations ref 8; cited from earlier work
# [3] = tested on: AcTub levels in brain homogenates; settings: single ip injection 1–6 mg/kg, mice ref 4; cited from earlier work
# Pgp transporter = settings: cited from earlier work
# QBI293 cells = assay: AcTub immunofluorescence of QBI293 cells; format: cell-based; settings: 4 h incubation; 2 at 100 nM, colchicine at 1 μM
# [4] = 16 h brain and plasma PK study after ip dosing; format: in vivo, CD1 mice; settings: for brain penetration / BBB permeability: mouse, ip dosing; for half-life: CD1, mouse, ip, 5 mg/kg
# Procedure, shortened: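 2-month-old CD1 mice (20 g average). Plasma from EDTA-collected blood spun 4500g, 10 min, 4 °C; brain hemispheres sonicated in 10 mM ammonium acetate pH 5.7 (1:2 w/v). Acetonitrile-precipitated supernatants quantified by LC–MS/MS (positive ESI, MRM) against spiked-matrix standards 0.005–5 μM.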
# β-tubulin = β-tubulin ref 28; cited from earlier work
# human Pgp = human Pgp (Homo sapiens, UniProt P08183); assay: Pgp-interaction assay; format: cell-based; settings: NCI/ADR-RES cells
# Sequence of human Pgp (P08183 whole entry): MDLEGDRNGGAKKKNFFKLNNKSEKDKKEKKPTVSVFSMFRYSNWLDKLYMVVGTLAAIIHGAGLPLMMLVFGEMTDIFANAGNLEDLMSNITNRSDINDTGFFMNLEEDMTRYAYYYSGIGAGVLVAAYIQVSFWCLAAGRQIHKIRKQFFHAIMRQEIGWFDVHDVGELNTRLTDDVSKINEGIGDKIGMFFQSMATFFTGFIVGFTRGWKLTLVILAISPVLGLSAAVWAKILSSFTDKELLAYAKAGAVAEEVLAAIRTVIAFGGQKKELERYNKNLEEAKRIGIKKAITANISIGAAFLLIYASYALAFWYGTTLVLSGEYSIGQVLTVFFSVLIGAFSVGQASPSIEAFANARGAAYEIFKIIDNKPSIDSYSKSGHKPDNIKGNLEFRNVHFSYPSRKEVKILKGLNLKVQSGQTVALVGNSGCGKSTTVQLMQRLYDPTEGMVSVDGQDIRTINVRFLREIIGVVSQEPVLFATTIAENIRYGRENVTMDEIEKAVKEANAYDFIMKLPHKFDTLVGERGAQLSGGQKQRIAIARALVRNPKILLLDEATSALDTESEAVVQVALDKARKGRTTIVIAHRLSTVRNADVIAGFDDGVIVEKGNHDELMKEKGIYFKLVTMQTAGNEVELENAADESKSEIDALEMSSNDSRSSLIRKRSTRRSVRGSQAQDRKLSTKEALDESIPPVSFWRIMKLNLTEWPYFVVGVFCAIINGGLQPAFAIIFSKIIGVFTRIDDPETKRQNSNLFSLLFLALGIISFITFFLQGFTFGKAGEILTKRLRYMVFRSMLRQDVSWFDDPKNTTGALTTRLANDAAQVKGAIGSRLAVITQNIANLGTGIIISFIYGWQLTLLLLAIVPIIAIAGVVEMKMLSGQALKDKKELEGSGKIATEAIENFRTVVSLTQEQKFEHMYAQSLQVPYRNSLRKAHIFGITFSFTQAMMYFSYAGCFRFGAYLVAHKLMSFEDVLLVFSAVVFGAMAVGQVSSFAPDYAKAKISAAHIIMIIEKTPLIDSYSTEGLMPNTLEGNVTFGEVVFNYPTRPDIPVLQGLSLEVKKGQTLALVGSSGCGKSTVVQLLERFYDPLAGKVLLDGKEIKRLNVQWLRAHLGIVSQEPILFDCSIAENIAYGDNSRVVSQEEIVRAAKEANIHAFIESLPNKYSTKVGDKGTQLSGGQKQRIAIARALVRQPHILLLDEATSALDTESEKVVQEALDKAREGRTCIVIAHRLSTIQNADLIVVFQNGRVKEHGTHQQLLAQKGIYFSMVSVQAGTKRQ
# [5] = tested on: Pgp-expressing cancer cell lines; settings: cited from earlier work
# [6] = Brain and plasma levels 2 h after oral administration; format: in vivo, mice; settings: 2 h after oral administration of 10 mg/kg
# Procedure, shortened: (§1)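 Dosing in 2-month-old CD1 mice (20 g average). Brain hemispheres homogenized by sonication in 10 mM ammonium acetate pH 5.7 (1:2 w/v); plasma from EDTA blood centrifuged 4500g, 10 min, 4 °C. Samples precipitated with acetonitrile, spun 15 000g, then analysed by UPLC–MS/MS with positive ESI and MRM. Quantified against brain- and plasma-matrix standard curves spanning 0.005–5 μM.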
# [7] = Unbound fraction in brain homogenate by equilibrium dialysis; format: in vitro ADME; settings: ratio of brain Fu values
# [8] = tested on: AcTub levels in brain homogenates; assay: Brain pharmacodynamic effect: AcTub levels in brain homogenates; format: in vivo, WT mice; settings: 1 mg/kg daily ip for 4 or 6 days, n = 3
# tau transgenic (Tg) mice = settings: tau Tg mice with brain stem and spinal cord tau pathology ref 5; cited from earlier work
# [9] = Brain and plasma compound concentration 1 h after ip injection; format: in vivo, CD1 mice; settings: 1 h after ip injection of 5 mg/kg, mouse
# Procedure, shortened: as §1
molecule,measurement,setting,value
"5-(4-Chlorophenyl)-6-methyl-4-(2,4,6-trifluorophenyl)pyridazin-3(2H)-one [Compound 6, reference compound]",activity in AcTub assay,[1],essentially inactive
same,AcTub fold-change relative to vehicle control,[1]; compound at 1 μM,1.5 ± 0.8^ns fold-change
"C/C1=C/C[C@@H](/C(C)=C/c2csc(C)n2)OC(=O)C[C@H](O)C(C)(C)C(=O)[C@H](C)[C@@H](O)[C@@H](C)CCC1 [Compound 1, epothilone D]",elevation of AcTub levels in cells,[2],significant elevation
same,elevation in AcTub levels in brain homogenates,[3],significant elevation
same,Pgp transporter inhibition,Pgp transporter,inhibitor of the Pgp transporter
"CNCCCOc1cc(F)c(-c2c(Cl)nc3ncnn3c2N[C@@H](C)C(F)(F)F)c(F)c1 [Compound 2, (S)-5-Chloro-6-(2,6-difluoro-4-(3-(methylamino)propoxy)phenyl)-N-(1,1,1-trifluoropropan-2-yl)[1,2,4]triazolo[1,5-a]pyrimidin-7-amine]",AcTub staining by immunofluorescence,QBI293 cells,large increase in AcTub-positive structures
same,brain penetration / BBB permeability,[4],negligible brain penetration
same,competition for the taxane/epothilone binding site,β-tubulin,not to compete
same,effect on vinblastine binding,β-tubulin,did affect vinblastine binding
same,effect on Pgp function (calcein-AM transport),human Pgp,did not interfere appreciably with Pgp function
same,activity against Pgp-expressing cancer cell lines,[5],active
same,"increase of cellular AcTub (words, Figure 2)",[1],significant increase
"Cc1nnc(Cl)c(-c2c(F)cc(F)cc2F)c1-c1ccc(Cl)s1 [Compound 7, 3-Chloro-5-(5-chlorothiophen-2-yl)-6-methyl-4-(2,4,6-trifluorophenyl)pyridazine, reference compound]",activity in AcTub assay,[1],essentially inactive
"C[C@H](Nc1c(-c2c(F)cc(OCCCN(C)C)cc2F)c(Cl)nc2ncnn12)C(F)(F)F [Compound 9, (S)-5-Chloro-6-(4-(3-(dimethylamino)propoxy)-2,6-difluorophenyl)-N-(1,1,1-trifluoropropan-2-yl)[1,2,4]triazolo[1,5-a]pyrimidin-7-amine]",brain and plasma levels after oral dosing,[6],micromolar levels
same,brain Fu value of 9 relative to 20,[7],~3 fold
same,half-life,[4]; brain,> 2 h
same,half-life,[4]; plasma,> 2 h
same,brain penetration / BBB permeability,[4],relatively limited
same,effect on Pgp function (calcein-AM transport),human Pgp,did not interfere appreciably with Pgp function
same,PD response: AcTub level in brain,[8],significant PD response
same,"increase of cellular AcTub (words, Figure 2)",[1],large increase
same,AcTub fold-change relative to vehicle control (numbers in parentheses),[1]; compound at 0.1 μM,(2.0 ± 1.4) fold-change
"C[C@H](Nc1nc(-c2cnccn2)nc(Cl)c1-c1c(F)cc(F)cc1F)C(F)(F)F [Compound 20, (S)-6-Chloro-2-(pyrazin-2-yl)-5-(2,4,6-trifluorophenyl)-N-(1,1,1-trifluoropropan-2-yl)pyrimidin-4-amine]",brain and plasma levels after oral dosing,[6],micromolar levels
same,brain penetration / BBB permeability,[4],can readily partition across the BBB
same,effect on Pgp function (calcein-AM transport),human Pgp,did not interfere appreciably with Pgp function
same,PD response: AcTub level in brain,[8],significant PD response
same,"increase of cellular AcTub (words, Figure 2)",[1],large increase
"CC(C)Nc1c(-c2c(F)cc(F)cc2F)c(Cl)nc2nccnc12 [Compound 37, 6-Chloro-N-isopropyl-7-(2,4,6-trifluorophenyl)pyrido[2,3-b]pyrazin-8-amine]",activity in AcTub assay,[1],essentially inactive
COc1cc2c(c(OC)c1OC)-c1ccc(OC)c(=O)cc1[C@@H](NC(C)=O)CC2 [colchicine],AcTub staining by immunofluorescence,QBI293 cells,significant loss of AcTub staining
CC(=O)O[C@H]1C(=O)[C@@]2(C)[C@H]([C@H](OC(=O)c3ccccc3)[C@]3(O)C[C@H](OC(=O)[C@H](O)[C@@H](NC(=O)c4ccccc4)c4ccccc4)C(C)=C1C3(C)C)[C@]1(OC(C)=O)CO[C@@H]1C[C@@H]2O [paclitaxel],effect on neurodegenerative phenotype of tau Tg mice,tau transgenic (Tg) mice,improve the neurodegenerative phenotype
"(S)-N-(3-(4-(5-Chloro-7-((1,1,1-trifluoropropan-2-yl)amino)[1,2,4]triazolo[1,5-a]pyrimidin-6-yl)-3,5-difluorophenoxy)propyl)pivalamide [Compound 16]",B/P (brain-to-plasma ratio),[9],0.12 ± 0.03
same,brain concentration,[9],170 ± 10 nM
same,plasma concentration,[9],1500 ± 500 nM
same,AcTub fold-change relative to vehicle control,[1]; compound at 1 μM,2.4 ± 0.9 fold-change
same,AcTub fold-change relative to 0.1 μM 2,"[1]; compound at 1 μM, relative to positive control 0.1 μM 2",0.7 ± 0.1 fold-change
